Results on 20 compounds are retold here after ChEMBL document CHEMBL1122836, “Angiotensin converting enzyme inhibitors: structure-activity profile of 1-benzazepin-2-one derivatives” (J Med Chem, 1985).

In experiment [1] the target is Angiotensin-converting enzyme (Homo sapiens, UniProt P12821). The experiment can be described thus: (§1) In vitro inhibitory activity against Angiotensin I converting enzyme.
The subject of experiment [2] is Rattus norvegicus. In words: In vivo inhibitory activity against Angiotensin I pressor response in normotensive rats after peroral administration. The class given is functional. The following applies: po, read-out: ID50 (the source's name).
The subject of experiment [3] is Rattus norvegicus. The experiment can be described thus: Maximal changes in blood pressure recorded during the 4 day test period in spontaneous hypertensive rats, at 3 mg/kg peroral dose. The class given is functional. The conditions noted are these: route oral. In short, it runs like this:
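Spontaneously hypertensive rats dosed orally with test compound. Blood pressure was recorded over a 4-day test period. The value is the maximal change in blood pressure seen in that period, given in mm with the oral dose (mg/kg) in brackets.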

In experiment [4] the test system is Canis familiaris. In words: In vivo inhibitory activity against Angiotensin I pressor response in normotensive dog after peroral administration, experiment 1. The class given is functional. The following applies: Canis lupus familiaris, po; read-out: ID50 (the source's name).
For experiment [5], the system named is Rattus norvegicus. The experiment can be described thus: Maximal changes in blood pressure recorded during the 4 day test period in spontaneous hypertensive rats, at 1 mg/kg peroral dose. The class given is functional. The following applies: route oral.
Experiment [6] deals with Rattus norvegicus. In words: In vivo inhibitory activity against Angiotensin I pressor response in normotensive rats by peroral administration, experiment 2. The class given is functional. The conditions noted are these: po, read-out: ID50 (the source's name).
The subject of experiment [7] is Canis familiaris. The experiment can be described thus: In vivo inhibitory activity against Angiotensin I pressor response in normotensive dog after peroral administration, ecperiment 2. The following applies: Canis lupus familiaris, po; read-out: ID50 (the source's name). The class given is functional.
Experiment [8] addresses T1, Angiotensin-converting enzyme (Rattus norvegicus, UniProt P47820).
T1 sequence (P47820 whole entry): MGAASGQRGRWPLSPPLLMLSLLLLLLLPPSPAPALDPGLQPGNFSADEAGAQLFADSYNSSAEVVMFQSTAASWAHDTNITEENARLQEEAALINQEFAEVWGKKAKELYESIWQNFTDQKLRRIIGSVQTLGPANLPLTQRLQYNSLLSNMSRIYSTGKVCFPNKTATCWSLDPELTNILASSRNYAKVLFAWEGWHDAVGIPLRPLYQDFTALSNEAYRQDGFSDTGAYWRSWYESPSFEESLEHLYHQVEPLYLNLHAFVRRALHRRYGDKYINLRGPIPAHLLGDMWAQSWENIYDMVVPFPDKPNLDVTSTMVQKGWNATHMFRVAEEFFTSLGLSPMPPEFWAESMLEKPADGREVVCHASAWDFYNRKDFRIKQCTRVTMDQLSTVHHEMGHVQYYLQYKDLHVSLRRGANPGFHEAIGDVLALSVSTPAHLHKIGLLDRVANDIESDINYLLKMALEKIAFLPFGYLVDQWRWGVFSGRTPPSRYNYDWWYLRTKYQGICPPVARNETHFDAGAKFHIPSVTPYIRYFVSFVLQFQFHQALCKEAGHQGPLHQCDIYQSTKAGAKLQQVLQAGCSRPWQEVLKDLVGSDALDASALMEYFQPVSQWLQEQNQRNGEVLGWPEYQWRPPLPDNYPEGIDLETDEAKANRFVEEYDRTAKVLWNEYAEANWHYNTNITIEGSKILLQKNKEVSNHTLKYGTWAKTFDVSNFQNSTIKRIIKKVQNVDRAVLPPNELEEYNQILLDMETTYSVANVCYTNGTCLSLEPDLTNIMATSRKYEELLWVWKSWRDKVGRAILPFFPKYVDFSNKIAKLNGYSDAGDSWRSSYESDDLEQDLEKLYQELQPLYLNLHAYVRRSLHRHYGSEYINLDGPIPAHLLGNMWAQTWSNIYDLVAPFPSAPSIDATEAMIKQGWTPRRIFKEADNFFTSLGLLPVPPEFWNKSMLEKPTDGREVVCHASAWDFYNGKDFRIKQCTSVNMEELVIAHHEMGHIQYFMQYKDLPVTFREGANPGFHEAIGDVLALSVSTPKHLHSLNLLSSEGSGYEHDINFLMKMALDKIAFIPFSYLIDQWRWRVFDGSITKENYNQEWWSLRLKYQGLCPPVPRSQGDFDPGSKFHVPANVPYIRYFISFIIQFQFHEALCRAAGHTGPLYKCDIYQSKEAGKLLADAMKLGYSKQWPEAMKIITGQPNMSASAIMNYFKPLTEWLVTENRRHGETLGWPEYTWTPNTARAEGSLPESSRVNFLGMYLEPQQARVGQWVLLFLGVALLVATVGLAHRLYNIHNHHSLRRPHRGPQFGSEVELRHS
The description is as §1.

In experiment [9] the test system is Rattus norvegicus. The experiment can be described thus: Maximal changes in blood pressure recorded during the 4 day test period in spontaneous hypertensive rats, at 30 mg/kg peroral dose. The following applies: route oral. The class given is functional. In short, it runs like this:
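Spontaneously hypertensive rats dosed orally and blood pressure recorded over a 4-day test period. Readout is the maximal change in blood pressure (mm) with the oral dose noted; pressure also followed at 24 h after dosing.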

The test system of experiment [10] is Canis familiaris. The experiment can be described thus: In vivo inhibitory activity against Angiotensin I pressor response in normotensive dog after peroral administration. The class given is functional. The conditions noted are these: Canis lupus familiaris, po; read-out: ID50 (the source's name).

As a reminder, the IC50 is the concentration at which inhibition is half-maximal. Lower therefore signals higher potency.

Sequence of Angiotensin-converting enzyme (Homo sapiens, UniProt P12821) (P12821 whole entry): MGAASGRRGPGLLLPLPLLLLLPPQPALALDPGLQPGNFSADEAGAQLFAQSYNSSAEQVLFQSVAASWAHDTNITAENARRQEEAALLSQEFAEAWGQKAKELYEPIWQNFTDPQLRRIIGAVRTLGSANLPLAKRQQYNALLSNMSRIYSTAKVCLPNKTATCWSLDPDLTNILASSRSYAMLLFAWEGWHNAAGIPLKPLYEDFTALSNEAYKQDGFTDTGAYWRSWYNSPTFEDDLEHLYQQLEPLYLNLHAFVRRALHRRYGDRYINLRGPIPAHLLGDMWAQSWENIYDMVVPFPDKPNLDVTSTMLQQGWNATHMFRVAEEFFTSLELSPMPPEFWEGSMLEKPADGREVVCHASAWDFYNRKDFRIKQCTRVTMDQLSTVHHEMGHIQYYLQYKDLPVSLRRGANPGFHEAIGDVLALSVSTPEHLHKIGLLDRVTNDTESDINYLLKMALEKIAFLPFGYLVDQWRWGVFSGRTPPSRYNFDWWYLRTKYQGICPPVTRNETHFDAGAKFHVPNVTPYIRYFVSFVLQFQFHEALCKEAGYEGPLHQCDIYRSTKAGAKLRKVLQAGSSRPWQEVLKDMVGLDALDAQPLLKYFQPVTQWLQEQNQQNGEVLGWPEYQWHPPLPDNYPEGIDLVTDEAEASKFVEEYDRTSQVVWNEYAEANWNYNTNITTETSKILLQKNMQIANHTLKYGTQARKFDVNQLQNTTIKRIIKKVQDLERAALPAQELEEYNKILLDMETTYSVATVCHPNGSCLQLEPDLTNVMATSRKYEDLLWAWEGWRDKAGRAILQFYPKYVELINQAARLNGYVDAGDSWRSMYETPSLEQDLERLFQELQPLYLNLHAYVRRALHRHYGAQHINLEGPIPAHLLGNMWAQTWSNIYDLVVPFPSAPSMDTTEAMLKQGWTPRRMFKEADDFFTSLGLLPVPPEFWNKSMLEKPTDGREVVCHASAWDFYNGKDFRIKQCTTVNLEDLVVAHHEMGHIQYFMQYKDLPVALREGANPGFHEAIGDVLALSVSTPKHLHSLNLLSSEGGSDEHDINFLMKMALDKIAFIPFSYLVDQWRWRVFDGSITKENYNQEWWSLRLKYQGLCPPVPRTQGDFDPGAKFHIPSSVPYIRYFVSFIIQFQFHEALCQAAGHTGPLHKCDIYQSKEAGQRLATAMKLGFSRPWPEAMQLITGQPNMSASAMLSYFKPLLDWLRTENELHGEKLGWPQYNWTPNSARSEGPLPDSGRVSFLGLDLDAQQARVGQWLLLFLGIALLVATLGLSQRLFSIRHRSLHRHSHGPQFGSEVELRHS

Consider `O=C(O)CN1C(=O)[C@@H](N[C@@H](CSCc2ccccc2)C(=O)O)CCc2ccccc21`, for which, in [1], the half-inhibitory concentration (IC50) was found to be 2.9 nM.

Turning to `CCOC(=O)[C@H](CCCCNC(=O)OCc1ccccc1)N[C@H]1CCc2ccccc2N(CC(=O)O)C1=O`, half-maximal inhibition in [1] (IC50) required 15 nM.

In the case of `COC(=O)[C@H](CC(C)C)N[C@H]1CCc2ccccc2N(CC(=O)O)C1=O`, it took 1000 nM to reach half-maximal inhibition in experiment [1] (IC50). This IC50 is about 67-fold higher than that of the compound before.

Take `O=C(O)CN1C(=O)[C@@H](N[C@@H](Cc2ccccc2)C(=O)O)CCc2ccccc21`: the half-maximal inhibitory concentration (IC50) in experiment [1] came out at 8.5 nM.

As to `CCOC(=O)[C@H](Cc1c[nH]c2ccccc12)N[C@H]1CCc2ccccc2N(CC(=O)O)C1=O`, half-maximal inhibition in experiment [1] (IC50) was put at 540 nM.

As for `O=C(O)CN1C(=O)[C@@H](N[C@@H](CSc2ccccc2)C(=O)O)CCc2ccccc21`, the IC50 in experiment [1] stood at 4 nM.

In the case of `CC(C)(C)OC(=O)NCCCC[C@H](N[C@H]1CCc2ccccc2N(CC(=O)O)C1=O)C(=O)O`, in experiment [1], the IC50 worked out at 4 nM. This lies in the single-digit nanomolar range.

For the compound `CCCC[C@H](N[C@H]1CCc2ccccc2N(CC(=O)O)C1=O)C(=O)OCC`, in experiment [1], the midpoint of inhibition, the IC50, lay at 2600 nM. Compared with the last compound, the IC50 is about 650-fold higher.

In experiment [1], `CC(C)C[C@H](N[C@H]1CCc2ccccc2N(CC(=O)O)C1=O)C(=O)O` yielded a half-maximal inhibitory concentration (IC50) of 45 nM.

In experiment [1], `CSCC[C@H](N[C@H]1CCc2ccccc2N(CC(=O)O)C1=O)C(=O)O` yielded an IC50 of 6.5 nM.

`CCOC(=O)[C@H](CCCCN)N[C@H]1CCc2ccccc2N(CC(=O)O)C1=O` displayed an IC50 in experiment [1] of 40 nM.

Turning to `CCCC[C@H](N[C@H]1CCc2ccccc2N(CC(=O)O)C1=O)C(=O)O`, the concentration for half-maximal inhibition (IC50) in experiment [1] was found to be 5 nM.

In experiment [1], `O=C(O)CN1C(=O)[C@@H](N[C@@H](COCc2ccccc2)C(=O)O)CCc2ccccc21` had an IC50 of 10 nM.

With `O=C(O)CN1C(=O)[C@@H](N[C@@H](CSCCc2ccccc2)C(=O)O)CCc2ccccc21`, the midpoint of inhibition in [1], the IC50, lay at 7 nM.

For the compound `O=C(O)CN1C(=O)[C@@H](N[C@@H](CCCCNC(=O)OCc2ccccc2)C(=O)O)CCc2ccccc21`, the half-inhibitory concentration (IC50) in experiment [1] amounted to 13 nM.

`O=C(O)CN1C(=O)[C@@H](N[C@@H](Cc2c[nH]c3ccccc23)C(=O)O)CCc2ccccc21`: the IC50 in experiment [1] was determined as 13 nM. This lies in the double-digit nanomolar range.

In turn, `CCC[C@H](N[C@H]1CCc2ccccc2N(CC(=O)O)C1=O)C(=O)O` yielded an IC50 in experiment [1] of 6 nM.

Consider `CCOC(=O)[C@H](CCc1ccccc1)N[C@@H](C)C(=O)N1CCC[C@H]1C(=O)O`, for which the ED50 is 0.14 mg/kg in the experiment on Rattus norvegicus [2], 0.15 mg/kg in the experiment on Canis familiaris [4], 0.28 mg/kg in the experiment on Rattus norvegicus [6] and 0.096 mg/kg in the experiment on Canis familiaris [7]. The Delta blood pressure with Rattus norvegicus [3] was -54 mmHg; in the experiment on Rattus norvegicus [5], -35 mmHg.

`CCOC(=O)[C@H](CCc1ccccc1)N[C@H]1CCc2ccccc2N(CC(=O)O)C1=O` [BENAZEPRIL]: in the experiment with Rattus norvegicus [2], the ED50 is 0.1 mg/kg. Moreover, in the experiment with Rattus norvegicus [3], the Delta blood pressure was found to be 50 mmHg. In [8], this compound came in with an IC50 of 1.7 nM.

Take `NCCCC[C@H](N[C@H]1CCc2ccccc2N(CC(=O)O)C1=O)C(=O)O` [LIBENZAPRIL]: the Delta blood pressure with Rattus norvegicus [9] was -69 mmHg. Moreover, the ED50 was determined as 1.7 mg/kg with Rattus norvegicus [2] and 0.07 mg/kg in the experiment on Canis familiaris [10]. The compound further yielded an IC50 in experiment [1] of 7 nM.
